Data reported in ChEMBL document CHEMBL4339229, “Chalcones and Chalcone-mimetic Derivatives as Notch Inhibitors in a Model of T-cell Acute Lymphoblastic Leukemia” (ACS Med Chem Lett, 2019).
Activity calls are given as the source filed them.

Legend:
[1] = tested on: KOPTK1; experiment: Antiproliferative activity against human KOPTK1 cells harboring activating Notch1 gene mutations assessed as reduction in cell viability at 2.5 uM incubated for 36 hrs by MTS assay; type: functional
Summary of the method: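 Single-point MTS viability screen in KOPTK1 T-ALL cells: 2.5 μM compound or DMSO vehicle for 36 h; viability expressed relative to DMSO; 30% viability decrease used as screening threshold; two independent experiments in triplicate, mean ± SEM.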

[2] = biological target: Neurogenic locus notch homolog protein 1 (Homo sapiens) (UniProt P46531); experiment: Inhibition of NOTCH1 signalling in human KOPTK1 cells harboring activating Notch1 gene mutations assessed as reduction in N1Val protein expression at 2.5 uM incubated for 36 hrs by Western blot analysis; type: cell-based
Neurogenic locus notch homolog protein 1 (Homo sapiens), sequence (P46531 whole entry, the tested form may be a part): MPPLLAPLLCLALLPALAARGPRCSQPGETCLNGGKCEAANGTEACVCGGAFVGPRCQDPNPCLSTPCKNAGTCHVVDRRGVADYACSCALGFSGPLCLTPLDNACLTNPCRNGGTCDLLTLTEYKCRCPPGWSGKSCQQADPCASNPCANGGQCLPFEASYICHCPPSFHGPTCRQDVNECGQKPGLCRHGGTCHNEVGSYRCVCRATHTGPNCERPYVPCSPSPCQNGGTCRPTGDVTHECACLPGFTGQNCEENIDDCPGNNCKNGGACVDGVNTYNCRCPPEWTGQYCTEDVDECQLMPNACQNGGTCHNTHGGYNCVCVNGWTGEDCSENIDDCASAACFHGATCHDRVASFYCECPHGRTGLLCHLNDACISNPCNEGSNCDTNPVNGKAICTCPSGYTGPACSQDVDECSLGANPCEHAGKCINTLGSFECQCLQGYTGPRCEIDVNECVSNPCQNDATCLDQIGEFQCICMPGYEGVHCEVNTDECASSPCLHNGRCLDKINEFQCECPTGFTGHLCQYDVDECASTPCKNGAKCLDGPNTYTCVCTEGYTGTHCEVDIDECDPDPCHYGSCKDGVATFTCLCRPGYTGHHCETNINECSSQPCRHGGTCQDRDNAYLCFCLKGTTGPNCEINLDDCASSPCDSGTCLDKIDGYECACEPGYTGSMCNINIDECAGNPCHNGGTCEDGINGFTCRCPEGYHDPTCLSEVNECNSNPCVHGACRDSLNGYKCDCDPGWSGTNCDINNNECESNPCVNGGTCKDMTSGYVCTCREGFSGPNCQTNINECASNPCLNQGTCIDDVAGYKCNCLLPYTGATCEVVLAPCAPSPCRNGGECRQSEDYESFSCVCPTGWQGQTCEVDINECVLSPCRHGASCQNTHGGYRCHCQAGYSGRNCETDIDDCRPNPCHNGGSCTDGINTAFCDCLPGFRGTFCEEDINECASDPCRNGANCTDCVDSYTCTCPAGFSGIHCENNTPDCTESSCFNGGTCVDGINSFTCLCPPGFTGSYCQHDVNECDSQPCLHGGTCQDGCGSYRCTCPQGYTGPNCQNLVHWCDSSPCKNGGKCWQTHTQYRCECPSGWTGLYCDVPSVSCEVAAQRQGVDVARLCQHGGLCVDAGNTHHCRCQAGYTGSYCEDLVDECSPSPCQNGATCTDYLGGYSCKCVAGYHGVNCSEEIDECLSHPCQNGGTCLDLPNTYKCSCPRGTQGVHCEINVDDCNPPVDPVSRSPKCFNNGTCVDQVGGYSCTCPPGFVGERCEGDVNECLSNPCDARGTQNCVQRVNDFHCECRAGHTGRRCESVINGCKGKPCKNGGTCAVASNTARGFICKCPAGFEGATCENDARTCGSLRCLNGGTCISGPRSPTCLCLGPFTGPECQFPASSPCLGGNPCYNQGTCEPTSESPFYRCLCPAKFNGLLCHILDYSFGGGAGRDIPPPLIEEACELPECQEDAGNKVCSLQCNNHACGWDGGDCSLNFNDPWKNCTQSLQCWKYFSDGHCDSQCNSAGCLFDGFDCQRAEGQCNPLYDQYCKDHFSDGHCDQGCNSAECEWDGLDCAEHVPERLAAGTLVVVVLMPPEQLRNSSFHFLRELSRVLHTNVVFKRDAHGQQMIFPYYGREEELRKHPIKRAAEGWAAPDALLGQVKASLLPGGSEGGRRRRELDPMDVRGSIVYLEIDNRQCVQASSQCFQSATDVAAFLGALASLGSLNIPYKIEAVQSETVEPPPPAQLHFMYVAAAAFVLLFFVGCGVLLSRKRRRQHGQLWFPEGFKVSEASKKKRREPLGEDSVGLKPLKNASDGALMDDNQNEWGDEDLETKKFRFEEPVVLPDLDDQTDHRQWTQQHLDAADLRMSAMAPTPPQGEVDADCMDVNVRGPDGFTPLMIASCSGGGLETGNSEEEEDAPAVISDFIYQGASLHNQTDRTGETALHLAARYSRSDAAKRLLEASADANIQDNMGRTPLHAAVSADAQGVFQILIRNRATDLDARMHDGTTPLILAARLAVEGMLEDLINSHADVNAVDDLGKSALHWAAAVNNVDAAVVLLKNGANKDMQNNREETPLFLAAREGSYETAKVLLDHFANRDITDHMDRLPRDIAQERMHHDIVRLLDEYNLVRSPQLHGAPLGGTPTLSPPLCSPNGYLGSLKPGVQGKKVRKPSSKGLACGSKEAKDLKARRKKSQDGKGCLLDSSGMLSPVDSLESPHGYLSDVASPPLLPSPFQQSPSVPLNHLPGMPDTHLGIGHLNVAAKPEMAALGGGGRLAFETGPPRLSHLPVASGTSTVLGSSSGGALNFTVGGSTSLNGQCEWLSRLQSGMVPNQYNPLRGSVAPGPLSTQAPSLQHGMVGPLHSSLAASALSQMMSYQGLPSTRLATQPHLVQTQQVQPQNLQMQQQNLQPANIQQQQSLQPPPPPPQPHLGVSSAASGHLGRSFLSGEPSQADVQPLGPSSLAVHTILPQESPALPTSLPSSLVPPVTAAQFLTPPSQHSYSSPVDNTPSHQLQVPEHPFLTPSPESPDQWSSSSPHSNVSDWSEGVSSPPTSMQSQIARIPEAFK
Summary of the method: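 KOPTK1 cells exposed 36 h to 2.5 μM compound or DMSO; endogenous activated Notch1 intracellular domain (N1Val) detected by Western blot with β-actin loading control; relative levels quantified by optical densitometry versus DMSO.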

[3] = biological target: Neurogenic locus notch homolog protein 1 (Homo sapiens) (UniProt P46531); experiment: Inhibition of NOTCH1 signalling in human KOPTK1 cells harboring activating Notch1 gene mutations assessed as reduction in DELTEX1 mRNA expression at 2.5 uM incubated for 36 hrs by RT-PCR analysis; type: cell-based
Summary of the method: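 DELTEX1 (DTX1) relative gene expression measured in KOPTK1 cells after 36 h with 2.5 μM compound or DMSO vehicle; three independent experiments in triplicate, mean ± SEM.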

[4] = tested on: KOPTK1; experiment: Antiproliferative activity against human KOPTK1 cells harboring activating Notch1 gene mutations assessed as reduction in cell viability incubated for 36 hrs by MTS assay; type: functional, cell-based; details: KOPTK1, 36 h
Summary of the method: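 Dose–response MTS proliferation assay in KOPTK1 cells at 0, 0.5, 1, 2.5, 5, 10, 20 and 50 μM for 36 h; IC50 taken as half-maximal growth-inhibitory concentration; three independent experiments in triplicate, mean ± SD.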

[5] = tested on: KOPTK1; experiment: Induction of cell death in human KOPTK1 cells harboring activating Notch1 gene mutations assessed as increase in cleaved PARP protein expression at 2.5 uM incubated for 36 hrs by Western blot analysis; type: functional, cell-based
Summary of the method: (§1)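 Western blot of KOPTK1 lysates probed for p27kip, full-length and cleaved PARP, β-actin as loading control.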

[6] = tested on: KOPTK1; experiment: Induction of cell death in human KOPTK1 cells harboring activating Notch1 gene mutations assessed as increase in p27kip protein expression at 2.5 uM incubated for 36 hrs by Western blot analysis; type: functional, cell-based; summary of the method: as §1
[7] = tested on: HaCaT; experiment: Antiproliferative activity against immortalized human HaCaT cells assessed as reduction in cell viability at 2.5 uM incubated for 36 hrs by MTS assay; type: functional, cell-based
[8] = tested on: Jurkat; experiment: Antiproliferative activity against human Jurkat cells assessed as reduction in cell viability at 2.5 uM incubated for 36 hrs by MTS assay; type: functional, cell-based

| SMILES | inhibition [2] | inhibition [3] | Activity [1] | IC50 [4] | Activity [5] | Activity [6] | Activity [7] | Activity [8] |
| --- | --- | --- | --- | --- | --- | --- | --- | --- |
| COc1ccc(C(=O)/C=C/c2ccc(O)cc2)c(O)c1 | Active | Active | >=30% | 1910 nM |  |  |  |  |
| COc1ccc(C(=O)/C=C/c2ccc(O)c(C)c2)c(O)c1 | Active | Active | >=30% |  | Active | Active |  |  |
| Cc1ccc(C(=O)/C=C/c2ccc(O)cc2)cc1 | Active | Active | >=30% | 3830 nM | inactive | Active |  |  |

The next lines start with results.

| inhibition [2] | inhibition [3] | SMILES | Activity [1] | IC50 [4] | Activity [5] | Activity [6] | Activity [7] | Activity [8] |
| --- | --- | --- | --- | --- | --- | --- | --- | --- |
| Active | Active | COc1ccc(C(=O)C2CCc3cc(O)ccc3C2)c(O)c1 (racemic) | >=30% | 2460 nM | inactive | Active |  |  |
| Active | Active | COc1ccc2c(c1)CCC(C(=O)c1ccc(OC)cc1OC)C2 (racemic) | >=30% | 1370 nM | Active | inactive | Active | Active |
| Active | Active | COc1ccc2c(c1)CC(C(=O)c1ccc(OC)cc1OC)CC2 (racemic) | >=30% | 720 nM | Active | inactive | Active | Active |
